Source: ChEMBL document CHEMBL4308845, “Allosteric Activation of Striatal-Enriched Protein Tyrosine Phosphatase (STEP, PTPN5) by a Fragment-like Molecule” (J Med Chem, 2019)
Calls of active or inactive are those of the source. No cut-off for these calls is given here.

Assays:
Homo sapiens = organism: Homo sapiens; test: Activation of human STEP46 (197 to 565 residues) expressed in Escherichia coli BL21(DE3) at 100 uM using biotin-pFyn peptide substrate after 60 mins by AlphaLISA assay relative to control
Outline: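 STEP46 (50 nM final) with biotinylated pFyn peptide (20 nM final) and compound in 1% DMSO, 60 min at room temperature in the dark. Detection by anti non-phospho Src/Tyr416 antibody in stop buffer containing 10 μM orthovanadate, plus protein A acceptor and streptavidin donor beads, 15 min each. % CTL computed against enzyme (100%) and no-enzyme (0%) controls.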

[1] = target: T1, Tyrosine-protein phosphatase non-receptor type 1 (Homo sapiens) (UniProt P18031); test: Activation of human PTP1B (1 to 405 residues) at 500 uM preincubated for 10 mins followed by EDT-pY-Y-RKG-amide substrate addition and measured after 1.5 hrs by AlphaLISA assay
T1 sequence (whole entry): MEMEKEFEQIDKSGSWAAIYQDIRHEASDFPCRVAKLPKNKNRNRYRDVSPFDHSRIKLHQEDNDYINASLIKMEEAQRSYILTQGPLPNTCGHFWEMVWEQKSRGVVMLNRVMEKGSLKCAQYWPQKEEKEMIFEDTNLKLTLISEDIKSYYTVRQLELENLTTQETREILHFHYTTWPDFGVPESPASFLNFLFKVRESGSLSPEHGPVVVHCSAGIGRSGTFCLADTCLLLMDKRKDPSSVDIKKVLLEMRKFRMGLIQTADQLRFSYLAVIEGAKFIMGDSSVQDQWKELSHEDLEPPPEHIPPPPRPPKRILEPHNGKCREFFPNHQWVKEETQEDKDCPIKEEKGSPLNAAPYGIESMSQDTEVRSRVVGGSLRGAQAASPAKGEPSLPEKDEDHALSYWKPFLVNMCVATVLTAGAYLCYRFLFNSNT
Outline: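 In-house PTP1B (1−405) at 500 pM final, preincubated 10 min at 24 °C with compound (up to 500 μM), then EDT-pY-Y-RKG-amide (1.4 μM final) or pFYN (20 μM final) added; 1.5 h at 24 °C, humidified. Stopped with 200 μM orthovanadate. Competition AlphaScreen using biotin-Ahx-EDT-pY-Y-RKG-amide (2.5 nM), anti-pTyr antibody 4G10 (500 pM), beads (5 μg/mL each), 2 h at 24 °C. Read against on-plate substrate standard curve.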

**Q.** For `N=C(N)Nc1cc(C2CCNCC2)cc(C(F)(F)F)c1`, which Activity (Homo sapiens) is on record?
**A.** The Activity was 33%.

**Q.** What about the Activity [1] of the same compound?
**A.** Its Activity is “inactive”.
